Source: ChEMBL document CHEMBL4251683, “Improved Dose-Response Relationship of (+)-Discodermolide-Taxol Hybrid Congeners” (2018)
Values belong to the molecule of their own block, whether it stands above or below them. The source made the active and inactive calls. The calls are words filed in the database; no cut-off is given here.

How the values were obtained:
[1] = tested on: MDA-MB-468; test: Induction of cell death in human MDA-MB-468 cells at EC80 concentration after 3 to 6 days by DAPI staining based flow cytometry; format: functional
Procedure, shortened: (§1)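 Compounds given at approximately EC80 (taken from the cell's own dose-response data) for 3 to 6 days depending on line. Floating and trypsinized adherent cells were pooled, washed 3–5 times in warm PBS, and stained with DAPI (1/10,000) in PBS with 4% FBS on ice. Flow cytometry counted 10 000 cells per gate: dead = DAPI+, senescent = SSC+ DAPI−. Duplicate experiments, mean ± SEM.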

[2] = tested on: HEY; test: Induction of senescence in human HEY cells assessed as increase in IL-8 mRNA expression level at EC80 concentration after 6 days by qRT-PCR analysis; format: functional, cell-based
Procedure, shortened: (§2)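 Cells treated 6 days at EC80 doses (derived from dose-response data) and analysed for SASP transcripts by qRT-PCR. Expression was normalised to cyclophilin B and expressed relative to vehicle-treated asynchronous cells. Bars are mean ± SEM (n = 2).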

[3] = tested on: HEY; test: Induction of senescence in human HEY cells assessed as increase in CXCL1 mRNA expression level at EC80 concentration after 6 days by qRT-PCR analysis; format: functional, cell-based; procedure, shortened: as §2
[4] = tested on: Hs-578T; test: Induction of cell death in human Hs578T cells at EC80 concentration after 3 to 6 days by DAPI staining based flow cytometry; format: functional; procedure, shortened: as §1
[5] = species: Bos taurus; test: Induction of bovine brain tubulin alpha polymerization assessed as alpha tubulin expression by measuring pellet/supernatant and pellet fraction level at 3 uM after 1 hr by immunoblot method (reference value: 10.4%)
Procedure, shortened: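 Purified bovine brain tubulin incubated 30 min at 37 °C with 3 μM compound in MEM–glycerol buffer, 2 mM GTP, pH 6.9. Spun at 120000g, 37 °C, 1 h. Supernatant and SDS-solubilized pellet run on SDS-PAGE, α-tubulin quantified by Western blot, % polymerized calculated as P/(S + P).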

[6] = tested on: MDA-MB-468; test: Induction of senescence in human MDA-MB-468 cells at EC80 concentration after 3 to 6 days by DAPI staining based flow cytometry; format: functional; procedure, shortened: as §1
[7] = tested on: BT-549; test: Induction of senescence in human BT549 cells at EC80 concentration after 3 to 6 days by DAPI staining based flow cytometry; format: functional; procedure, shortened: as §1
[8] = tested on: HEY; test: Induction of senescence in human HEY cells assessed as increase in PAI1 mRNA expression level at EC80 concentration after 6 days by qRT-PCR analysis; format: functional, cell-based; procedure, shortened: as §2
[9] = tested on: HEY; test: Induction of senescence in human HEY cells at EC80 concentration after 3 to 6 days by DAPI staining based flow cytometry; format: functional; procedure, shortened: as §1
[10] = tested on: BT-549; test: Induction of cell death in human BT549 cells at EC80 concentration after 3 to 6 days by DAPI staining based flow cytometry; format: functional; procedure, shortened: as §1
[11] = tested on: Hs-578T; test: Induction of senescence in human Hs578T cells at EC80 concentration after 3 to 6 days by DAPI staining based flow cytometry; format: functional; procedure, shortened: as §1
[12] = tested on: MCF7; test: Antiproliferative activity against human MCF7 cells after 3 to 7 days by SRB assay; format: functional, cell-based
Procedure, shortened: (§3)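 Sulforhodamine B total-protein read-out on adherent cells maintained in RPMI with 10% FBS. Seeding was 900–4000 cells per well depending on line, with 24 h allowed for attachment. Six replicate wells per concentration, exposure for three cell doublings (3 to 7 days); DMSO final below 0.01%. Logistic sigmoidal fit by nonlinear least squares gave EC50, EMax and AUC; experiments repeated at least three times.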

[13] = tested on: BT-20; test: Antiproliferative activity against human BT20 cells after 3 to 7 days by SRB assay; format: functional, cell-based; procedure, shortened: as §3
[14] = tested on: A549; test: Antiproliferative activity against human A549 cells after 3 to 7 days by SRB assay; format: functional, cell-based; procedure, shortened: as §3
[15] = tested on: HEY; test: Antiproliferative activity against human HEY cells after 3 to 7 days by SRB assay; format: functional, cell-based; procedure, shortened: as §3
[16] = tested on: MDA-MB-157; test: Antiproliferative activity against human MDA-MB-157 cells after 3 to 7 days by SRB assay; format: functional, cell-based; procedure, shortened: as §3
[17] = tested on: MDA-MB-468; test: Antiproliferative activity against human MDA-MB-468 cells after 3 to 7 days by SRB assay; format: functional, cell-based; procedure, shortened: as §3
[18] = tested on: BT-549; test: Antiproliferative activity against human BT549 cells after 3 to 7 days by SRB assay; format: functional, cell-based; procedure, shortened: as §3
[19] = tested on: Hs-578T; test: Antiproliferative activity against human Hs578T cells after 3 to 7 days by SRB assay; format: functional, cell-based; procedure, shortened: as §3
[20] = tested on: HCC1143; test: Antiproliferative activity against human HCC1143 cells after 3 to 7 days by SRB assay; format: functional, cell-based; procedure, shortened: as §3
[21] = tested on: Hs-578T; test: Induction of senescence in human Hs578T cells assessed as increase in cell population with high side scatter at 100 nM after 10 days by DAPI staining based flow cytometry; format: functional
Procedure, shortened: (§4)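 HS578T treated with 100 nM doxorubicin for 10 days, then stained with DAPI for live-cell flow cytometry. Forward scatter (volume) and side scatter (granularity) recorded. Dead cells were DAPI+; senescent cells were high FSC and SSC with low DAPI uptake; mitotic catastrophe was FSC increase only.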

[22] = tested on: Hs-578T; test: Induction of senescence in human Hs578T cells assessed as increase in IL-6 mRNA expression level at 100 nM after 10 days by qRT-PCR analysis; format: functional, cell-based
Procedure, shortened: (§5)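 HS578T exposed to 100 nM doxorubicin for 10 days, then sorted for SSC+ DAPI− cells. Sorted and unsorted populations assayed by qRT-PCR for SASP transcripts. Expression was normalised to cyclophilin B, and groups compared by unpaired t test.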

[23] = tested on: Hs-578T; test: Induction of senescence in human Hs578T cells assessed as increase in IL-8 mRNA expression level at 100 nM after 10 days by qRT-PCR analysis; format: functional, cell-based; procedure, shortened: as §5
[24] = tested on: Hs-578T; test: Induction of senescence in human Hs578T cells assessed as increase in cell population with high forward scatter at 100 nM after 10 days by DAPI staining based flow cytometry; format: functional; procedure, shortened: as §4
[25] = tested on: Hs-578T; test: Induction of senescence in human Hs578T cells assessed as increase in CXCL1 mRNA expression level at 100 nM after 10 days by qRT-PCR analysis; format: functional, cell-based; procedure, shortened: as §5
[26] = tested on: Hs-578T; test: Induction of mitotic catastrophe in human Hs578T cells assessed as increase in cell population with high forward scatter at 100 nM after 10 days by DAPI staining based flow cytometry; format: functional; procedure, shortened: as §4
[27] = tested on: Hs-578T; test: Induction of senescence in human Hs578T cells assessed as increase in dead cells at 100 nM after 10 days by DAPI staining based flow cytometry; format: functional, cell-based; procedure, shortened: as §4
[28] = tested on: MDA-MB-468; test: Induction of senescence in human MDA-MB-468 cells assessed as increase in CXCL1 mRNA expression level at EC80 concentration after 6 days by qRT-PCR analysis; format: functional, cell-based; procedure, shortened: as §2
[29] = tested on: MDA-MB-468; test: Induction of senescence in human MDA-MB-468 cells assessed as increase in PAI1 mRNA expression level at EC80 concentration after 6 days by qRT-PCR analysis; format: functional, cell-based; procedure, shortened: as §2
[30] = tested on: MDA-MB-468; test: Induction of senescence in human MDA-MB-468 cells assessed as increase in IL-8 mRNA expression level at EC80 concentration after 6 days by qRT-PCR analysis; format: functional, cell-based; procedure, shortened: as §2

Activity [5]: 52.2%
SMILES: C=C/C=C\[C@H](C)[C@H](OC(=O)NCCCCNC(=O)c1ccc(N=[N+]=[N-])cc1)[C@@H](C)[C@H](O)[C@@H](C)C/C(C)=C\[C@H](C)[C@@H](O)[C@@H](C)/C=C\[C@@H](O)C[C@@H]1OC(=O)[C@H](C)[C@@H](O)[C@H]1C
Activity [1]: Active
Activity [2]: Active
Activity [3]: Active
Activity [4]: inactive
Activity [6]: <10%
Activity [7]: <10%
Activity [8]: Active
Activity [9]: 10 - 15%
Activity [10]: Active
Activity [11]: 15 - 18%

Activity [5]: 54.6%
SMILES: C=C/C=C\[C@H](C)[C@H](OC(=O)NCCNC(=O)c1ccc(N=[N+]=[N-])cc1)[C@@H](C)[C@H](O)[C@@H](C)C/C(C)=C\[C@H](C)[C@@H](O)[C@@H](C)/C=C\[C@@H](O)C[C@@H]1OC(=O)[C@H](C)[C@@H](O)[C@H]1C
Activity [1]: Active
Activity [2]: Active
Activity [3]: Active
Activity [4]: inactive
Activity [6]: <10%
Activity [7]: <10%
Activity [8]: Active
Activity [9]: 10 - 15%
Activity [10]: Active
Activity [11]: 15 - 18%

Activity [5]: 15.8%
SMILES: CC(=O)O[C@H]1C(=O)[C@@]2(C)[C@H]([C@H](OC(=O)c3ccccc3)[C@]3(O)C[C@H](OC(=O)[C@H](O)[C@@H](NC(=O)c4ccccc4)c4ccccc4)C(C)=C1C3(C)C)[C@]1(OC(C)=O)CO[C@@H]1C[C@@H]2O [PACLITAXEL]
Activity [12]: Active
Activity [13]: Active
Activity [14]: Active
Activity [15]: Active
Activity [16]: Active
Activity [17]: Active
Activity [18]: Active
Activity [19]: Active
Activity [20]: Active
Activity [9]: 10 - 15%
Activity [11]: 15 - 18%

SMILES: COc1cccc2c1C(=O)c1c(O)c3c(c(O)c1C2=O)C[C@@](O)(C(=O)CO)C[C@@H]3O[C@H]1C[C@H](N)[C@H](O)[C@H](C)O1
Activity [21]: Active
Activity [22]: Active
Activity [23]: Active
Activity [24]: Active
Activity [25]: Active
Activity [26]: Active
Activity [27]: Active

SMILES: C=C/C=C\[C@H](C)[C@H](OC(N)=O)[C@@H](C)[C@H](O)[C@@H](C)C/C(C)=C\[C@H](C)[C@@H](O)[C@@H](C)/C=C\[C@@H](O)C[C@@H]1OC(=O)[C@H](C)[C@@H](O)[C@H]1C [DISERMOLIDE]
Activity [28]: Active
Activity [12]: Active
Activity [13]: Active
Activity [14]: Active
Activity [4]: inactive
Activity [15]: Active
Activity [16]: Active
Activity [5]: 59.3%
Activity [17]: Active
Activity [18]: Active
Activity [19]: Active
Activity [29]: Active
Activity [20]: Active
Activity [30]: Active
Activity [9]: 10 - 15%
Activity [11]: 15 - 18%

Activity [5]: 60%
SMILES: C=C/C=C\[C@H](C)[C@H](OC(=O)NCCCNC(=O)c1cccc(N=[N+]=[N-])c1)[C@@H](C)[C@H](O)[C@@H](C)C/C(C)=C\[C@H](C)[C@@H](O)[C@@H](C)/C=C\[C@@H](O)C[C@@H]1OC(=O)[C@H](C)[C@@H](O)[C@H]1C
Activity [28]: Active
Activity [1]: Active
Activity [12]: Active
Activity [2]: Active
Activity [13]: Active
Activity [14]: Active
Activity [3]: Active
Activity [4]: inactive
Activity [15]: Active
Activity [16]: Active
Activity [17]: Active
Activity [18]: Active
Activity [19]: Active
Activity [29]: Active
Activity [20]: Active
Activity [30]: Active
Activity [6]: <10%
Activity [7]: <10%
Activity [8]: Active
Activity [9]: 10 - 15%
Activity [10]: Active
Activity [11]: 15 - 18%

Activity [5]: 56.1%
SMILES: C=C/C=C\[C@H](C)[C@H](OC(=O)NCCCNC(=O)c1ccc(C2(C(F)(F)F)N=N2)cc1)[C@@H](C)[C@H](O)[C@@H](C)C/C(C)=C\[C@H](C)[C@@H](O)[C@@H](C)/C=C\[C@@H](O)C[C@@H]1OC(=O)[C@H](C)[C@@H](O)[C@H]1C
Activity [28]: Active
Activity [1]: Active
Activity [12]: Active
Activity [2]: Active
Activity [13]: Active
Activity [14]: Active
Activity [3]: Active
Activity [4]: inactive
Activity [15]: Active
Activity [16]: Active
Activity [17]: Active
Activity [18]: Active
Activity [19]: Active
Activity [29]: Active
Activity [20]: Active
Activity [30]: Active
Activity [6]: <10%
Activity [7]: <10%
Activity [8]: Active
Activity [9]: 10 - 15%
Activity [10]: Active
Activity [11]: 15 - 18%

Activity [5]: 64.2%
SMILES: C=C/C=C\[C@H](C)[C@H](OC(=O)NCCCNC(=O)c1ccc(N=[N+]=[N-])cc1)[C@@H](C)[C@H](O)[C@@H](C)C/C(C)=C\[C@H](C)[C@@H](O)[C@@H](C)/C=C\[C@@H](O)C[C@@H]1OC(=O)[C@H](C)[C@@H](O)[C@H]1C
Activity [28]: Active
Activity [1]: Active
Activity [12]: Active
Activity [2]: Active
Activity [13]: Active
Activity [14]: Active
Activity [3]: Active
Activity [4]: inactive
Activity [15]: Active
Activity [16]: Active
Activity [17]: Active
Activity [18]: Active
Activity [19]: Active
Activity [29]: Active
Activity [20]: Active
Activity [30]: Active
Activity [6]: <10%
Activity [7]: <10%
Activity [8]: Active
Activity [9]: 10 - 15%
Activity [10]: Active
Activity [11]: 15 - 18%
